# Assay outcomes as filed in PubChem BioAssay.
# Rpn11 inh: inhibitors of human proteasome Rpn11; human 26S proteasome, Ub4-pepOG fluorescence polarization; 20S core pre-blocked with epoxomicin; O00487; 0.59% of 360,000 active; inhibition, % at 20 µM;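 active means inhibition at 20 µM, scaled to each plate's controls, above about 33%, limit read from the data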
# Target sequence (O00487 whole entry, looked up): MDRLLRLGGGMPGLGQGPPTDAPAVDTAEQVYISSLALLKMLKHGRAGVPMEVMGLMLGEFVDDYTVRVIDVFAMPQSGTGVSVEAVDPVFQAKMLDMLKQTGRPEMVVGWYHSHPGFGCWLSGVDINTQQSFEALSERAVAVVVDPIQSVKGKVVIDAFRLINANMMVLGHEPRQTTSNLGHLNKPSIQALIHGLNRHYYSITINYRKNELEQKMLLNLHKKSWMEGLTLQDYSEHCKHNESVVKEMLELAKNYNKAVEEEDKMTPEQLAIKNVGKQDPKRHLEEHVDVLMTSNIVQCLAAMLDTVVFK
# TPT1 inhibitor: inhibitors of Candida albicans tRNA 2'-phosphotransferase TPT1; inhibition, % at 5 µM; recombinant caTPT1, FP RNA substrate dephosphorylation; AID 1962; 0.81% of 300,000 active;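 active means inhibition above the mean of all tested compounds plus 3 SD, set per screening campaign, cut at about 24% in these data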
# NadD inh: inhibitors of Staphylococcus aureus NadD. purified NadD enzyme, colorimetric absorbance read-out. AID 602399. inhibition, % at 20 µM. 0.78% of 360,000 active; in the data active means inhibition above about 26%
# HNF4A DNA FP: change in binding of human HNF4 alpha to DNA; P41235; HNF4a-FITC DNA binding, fluorescence polarization, 1 h; activity change, % at 10 µM; 0.3% of 360,000 active; AID 1224865; in the data active means activity change above about 30%, passing the limit was not always enough
# PP1 counter: counter-screen for PP5 inhibitors: inhibitors of human PP1-alpha. P62136. purified PP1alpha, OMFP fluorescence. inhibition, % at 6.7 µM. 0.9% of 320,000 active;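 active means inhibition above the mean inhibition of all tested compounds plus 3 SD, computed separately for each screening campaign, cut at about 15% in these data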
# CSN deneddyl inh: blocks human CSN-mediated cullin deneddylation. AID 651999. inhibition, % at 12.5 µM. Q92905. Purified CSN, SCF-Nedd8-OG deneddylation, fluorescence polarization. 0.38% of 360,000 active;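 active means pattern-corrected inhibition above about 35%, with an unprinted fluorescence ratio check between 0.5 and 1.5, limit read from the data, passing the limit was not always enough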
#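 Material: purified human Csn5 enzyme expressed in HEK293T cells / Medium: Tris buffer pH 7.5, NaCl, DTT, Tween-20, trehalose, ovalbumin / Compound dosing: 12.5 µM single point / Schedule: 90 min incubation of compound, enzyme and substrate at room temperature / Signal: fluorescence polarization of the substrate / Control set: no-enzyme wells high, enzyme-with-substrate wells low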
# TPT1 inh confirm: confirmation of Candida albicans TPT1 inhibitors | recombinant caTPT1, fluorescence polarization, RNase T1 coupled | AID 2149 | shares compounds with TPT1 inhibitor | 74% of 2,400 active | inhibition, % at 5 µM;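 active means inhibition above the primary screen limit, the mean inhibition of all tested compounds plus 3 SD, cut at about 25% in these data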
# RNase T1 counter: counter-screen for TPT1 inhibitors: inhibitors of Aspergillus oryzae RNase T1; RNase T1 cleavage, fluorescence polarization, 1536-well; 83% of 2,400 active; shares compounds with TPT1 inhibitor; inhibition, % at 5 µM;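 active means inhibition above the solvent-only control well mean plus 3 SD, limit set per screening run, cut at about 23% in these data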;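 further: inhibitors block cleavage so intact labeled substrate keeps polarization high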
# Target sequence (P00651 whole entry, looked up): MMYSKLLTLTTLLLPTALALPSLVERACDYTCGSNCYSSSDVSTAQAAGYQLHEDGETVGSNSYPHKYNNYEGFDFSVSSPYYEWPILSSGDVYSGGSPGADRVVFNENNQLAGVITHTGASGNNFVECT
# Hits are given with their value; i = inactive; nt = not tested or not shown; + = active, no number. Most compounds without a hit are left out; they make up all but 2.7% or so of the library.
SMILES,Rpn11 inh,TPT1 inhibitor,NadD inh,HNF4A DNA FP,PP1 counter,CSN deneddyl inh,TPT1 inh confirm,RNase T1 counter
COc1cc(C2C(C#N)=C(N)Oc3c2oc(CO)cc3=O)ccc1OC(C)C (centres undefined),i,i,i,i,i,i,nt,nt
O=C(Cn1cc(C(F)(F)F)cc(Cl)c1=O)Nc1cccc(S(=O)(=O)N2CCCCC2)c1,i,nt,i,i,i,i,nt,nt
COc1ccc(NS(=O)(=O)c2cc([N+](=O)[O-])ccc2N/N=C\c2c(C)[nH]c3ccccc23)cc1,nt,71.6,i,64.5,i,i,74.5,85.7
CCN(CC)c1ccc(/C=C(\C#N)C(=O)NCc2ccccc2)cc1,i,89,i,41,i,i,107,114
CCc1nc2ccc(C(=O)NCc3cccs3)cn2c1N(CC)CCN(C)C,i,nt,i,i,nt,i,nt,nt
Cc1ncc(CN2CCCC(C(=O)Nc3ccc(-c4ccco4)cc3)C2)n1C (centres undefined),i,i,i,i,i,i,nt,nt
O=c1cc(CN2CCCCC2)c2ccccc2o1,i,nt,i,i,nt,i,nt,nt
COc1ccccc1/C=C/C=C1\Oc2c(ccc(O)c2CN(C)C)C1=O,nt,32,i,i,i,i,33,45
Cc1oc(C)c2c(=O)ccc3c(c12)OC(N)=C(C#N)C3c1ccc(F)cc1 (centres undefined),nt,30.8,i,i,i,i,i,28.3
Cc1cc(OCC(=O)N2CCN(c3ccccn3)CC2)c(C)cc1Br,i,i,i,i,i,i,nt,nt
CCN(CC)c1ccc(/C=C2\SC(=O)N(C(C)C)C2=O)o1,nt,177.7,i,i,i,i,171.6,157.0
CC(C)Cc1nnc(NC(=O)C2CCCC2)s1,i,i,i,i,i,i,nt,nt
CCC(=O)c1cn(CC(=O)Nc2cc(C)ccc2C)c2ccccc12,i,i,i,i,i,i,nt,nt
Cc1ccc(C(=O)Nc2nc3c(s2)CCCC3)o1,i,i,i,i,i,i,nt,nt
CCn1c(SCc2nc3sc(C(=O)O)c(C)c3c(=O)[nH]2)nc2ccccc21,i,30.8,i,i,i,i,24.2,27.5
COc1ccc(OC)c(/C=C2\SC(=S)N(Cc3cccnc3)C2=O)c1,i,65,i,i,i,i,68,77
NC(=O)c1cc(N)ccc1N1CCCC1,i,i,i,i,i,i,nt,nt
CCc1ccccc1NC(=S)NCCSc1ccc(Cl)cc1,i,+,i,i,i,i,i,i
Cc1cc(=O)oc2c(C)c(OCC(=O)NCCCN3CCOCC3)ccc12,i,i,i,i,i,i,nt,nt
COc1ccc(NS(=O)(=O)c2cccc(C(=O)NNC(=O)c3ccc(=O)[nH]c3)c2)cc1,i,nt,i,i,i,i,nt,nt
CCN(CC)c1ccc(/C=C(\C#N)C(=O)NCc2ccco2)cc1,nt,110,nt,nt,i,nt,104,114
COc1ccccc1NC(=O)Nc1sccc1-c1nc2ccccc2s1,i,32.9,i,i,i,i,33.5,49.3
Cc1ccc(C2=N/C(=C\c3c(C)nn(-c4ccccc4)c3N3CCCC3)C(=O)O2)cc1,i,i,i,i,i,i,nt,nt
O=[N+]([O-])c1c(Nc2ccccn2)cc(Cl)c2nonc12,nt,128.2,i,i,i,i,135.2,130.1
c1ccc(CN2CCN(C3=Nc4cccc5cccc3c45)CC2)cc1,i,nt,i,i,nt,i,nt,nt
SMILES,Rpn11 inh,TPT1 inhibitor,NadD inh,HNF4A DNA FP,PP1 counter,CSN deneddyl inh,TPT1 inh confirm,RNase T1 counter
Cc1ccc(S(=O)(=O)N(c2nc(N(C)C)nc(N(C)C)n2)n2cnnc2)cc1,i,28.9,i,i,i,i,i,i
N#Cc1ccc(NC(=O)Nc2ccc(Cl)cc2)cc1,i,i,i,i,i,i,nt,nt
Cc1snc(SCc2ccc(F)cc2)c1C#N,i,i,i,i,i,i,nt,nt
O=C1CC(C(F)(F)C(F)(F)C(F)(F)C(F)F)=Nc2ccccc2N1,i,75.0,i,i,i,i,i,i
CC1(C)CC(=O)C2=C(C1)OC(N)=C(C#N)C21CCN(Cc2ccccc2)CC1,i,26.9,i,i,i,i,i,32.5
CN(C)S(=O)(=O)c1ccc(NC(=O)CN2CCCc3ccccc32)cc1,nt,51.0,i,i,i,i,41.7,54.1
